Assay results reported in ChEMBL document CHEMBL3244354, “Syntheses and biological activities of 7 beta-methyl steroids” (J Med Chem, 1979).
Active and inactive are the calls of the source. No cut-off for these calls is given here.

Experiments:
[1] = test system: 13762; test: Antitumor activity against rat 13762 cells allografted in Fischer 344 rat assessed as tumor weight at 100 mg/kg, ip qd for 20 days relative to control; format: functional; details: route intraperitoneal
Summary of the method: (§1)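 Female Fischer 344 rats, about 40 days old, received subcutaneous right-side grafts of 13762 mammary adenocarcinoma on day 0. From day 1 they got test compound in sesame oil ip daily for 20 days at 10 or 100 (mg/kg)/day. Vehicle controls got 0.5 mL/day. Endpoints were survivors/treated and FBW (minus tumor)/IBW. Tumor weight, final tumor size (length + width/2), and organ weights per 100 g were reported as % control.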

[2] = test system: Rattus norvegicus; test: Effect on pituitary weight in rat 13762 cells allografted Fischer 344 rat at 100 mg/kg, ip qd for 20 days relative to control; format: functional, Pituitary gland cell; details: route intraperitoneal; summary of the method: as §1
[3] = test system: Rattus norvegicus; test: Effect on adrenal weight in rat 13762 cells allografted Fischer 344 rat at 100 mg/kg, ip qd for 20 days relative to control; format: functional; details: route intraperitoneal; summary of the method: as §1
[4] = test system: Rattus norvegicus; test: Toxicity in rat 13762 cells allografted in Fischer 344 rat assessed as ratio of final body weight to initial body weight at 100 mg/kg, ip qd for 20 days; format: organism-based; design: dose 100 mg/kg, route intraperitoneal; details: in vivo, 480 h; summary of the method: as §1
[5] = test system: Rattus norvegicus; test: Effect on spleen weight in rat 13762 cells allografted Fischer 344 rat at 100 mg/kg, ip qd for 20 days relative to control; format: functional; details: route intraperitoneal; summary of the method: as §1
[6] = test system: 13762; test: Antitumor activity against rat 13762 cells allografted in Fischer 344 rat assessed as host survival at 100 mg/kg, ip qd for 20 days; format: functional, organism-based; design: dose 100 mg/kg; summary of the method: as §1
[7] = test system: Rattus norvegicus; test: Effect on ovarian weight in rat 13762 cells allografted Fischer 344 rat at 100 mg/kg, ip qd for 20 days relative to control; format: functional; details: route intraperitoneal; summary of the method: as §1
[8] = test system: Rattus norvegicus; test: Effect on thymus weight in rat 13762 cells allografted Fischer 344 rat at 100 mg/kg, ip qd for 20 days relative to control; format: functional; details: route intraperitoneal; summary of the method: as §1
[9] = test system: Rattus norvegicus; test: Effect on uterine weight in rat 13762 cells allografted Fischer 344 rat at 100 mg/kg, ip qd for 20 days relative to control; format: functional; details: route intraperitoneal; summary of the method: as §1
[10] = test system: Rattus norvegicus; test: Effect on adrenal weight in rat 13762 cells allografted Fischer 344 rat at 10 mg/kg, ip qd for 20 days relative to control; format: functional; details: route intraperitoneal; summary of the method: as §1
[11] = test system: Rattus norvegicus; test: Effect on thymus weight in rat 13762 cells allografted Fischer 344 rat at 10 mg/kg, ip qd for 20 days relative to control; format: functional; details: route intraperitoneal; summary of the method: as §1
[12] = test system: Rattus norvegicus; test: Effect on ovarian weight in rat 13762 cells allografted Fischer 344 rat at 10 mg/kg, ip qd for 20 days relative to control; format: functional; details: route intraperitoneal; summary of the method: as §1
[13] = test system: Rattus norvegicus; test: Androgenic activity in castrate rat assessed as ventrol prostate weight at 3 mg, sc qd for 7 days by autopsy analysis (reference value: 17.5 +/- 0.41 mg); format: functional, Prostate gland
[14] = test system: Rattus norvegicus; test: Effect on spleen weight in rat 13762 cells allografted Fischer 344 rat at 10 mg/kg, ip qd for 20 days relative to control; format: functional; details: route intraperitoneal; summary of the method: as §1
[15] = test system: 13762; test: Antitumor activity against rat 13762 cells allografted in Fischer 344 rat assessed as tumor weight at 10 mg/kg, ip qd for 20 days relative to control; format: functional; details: route intraperitoneal; summary of the method: as §1
[16] = test system: Rattus norvegicus; test: Toxicity in rat 13762 cells allografted in Fischer 344 rat assessed as ratio of final body weight to initial body weight at 10 mg/kg, ip qd for 20 days; format: organism-based; design: dose 10 mg/kg, route intraperitoneal; details: in vivo, 480 h; summary of the method: as §1
[17] = test system: Rattus norvegicus; test: Androgenic activity in castrate rat assessed as change in body weight at 3 mg, sc qd for 7 days by autopsy analysis (reference value: 88 gram); format: functional
[18] = test system: 13762; test: Antitumor activity against rat 13762 cells allografted in Fischer 344 rat assessed as host survival at 10 mg/kg, ip qd for 20 days; format: functional, organism-based; design: dose 10 mg/kg; summary of the method: as §1
[19] = test system: Rattus norvegicus; test: Androgenic activity in castrate rat assessed as seminal vesicle weight at 3 mg, sc qd for 7 days by autopsy analysis (reference value: 13.6 +/- 0.19 mg); format: functional
[20] = test system: 13762; test: Antitumor activity against rat 13762 cells allografted in Fischer 344 rat assessed as final tumor size at 10 mg/kg, ip qd for 20 days relative to control; format: functional; details: route intraperitoneal; summary of the method: as §1
[21] = test system: Rattus norvegicus; test: Myotrophic activity in castrate rat assessed as levator ani weight at 3 mg, sc qd for 7 days by autopsy analysis (reference value: 23.6 +/- 1.08 mg); format: functional
[22] = test system: Rattus norvegicus; test: Effect on uterine weight in rat 13762 cells allografted Fischer 344 rat at 10 mg/kg, ip qd for 20 days relative to control; format: functional; details: route intraperitoneal; summary of the method: as §1

Row | SMILES | Activity [1] [%] | Activity [2] [%] | Activity [3] [%] | Ratio [4] | Activity [5] [%] | Activity [6] | Activity [7] [%] | Activity [8] [%] | Activity [9] [%] | Activity [13] [mg] | Activity [17] [g] | Activity [19] [mg] | Activity [21] [mg] | other results
1 | CC(=O)O[C@H]1CC[C@H]2[C@@H]3CCC4=CC(=O)CC[C@]4(C)[C@H]3CC[C@]12C | 123 | 71 | 88 | 1.68 | 100 | Active | 65 | 31 | 179 | – | – | – | – | –
2 | CC(=O)O[C@H]1CC[C@H]2[C@@H]3[C@@H](C)C[C@H]4CSC[C@]4(C)[C@H]3CC[C@]12C | 133 | 90 | 87 | 1.55 | 145 | Active | 87 | 79 | 128 | 18.6 | 90 | 11.8 | 25.7 | Activity [10]: 101%; Activity [11]: 125%; Activity [12]: 105%; Activity [14]: 81%; Activity [15]: 85%; Ratio [16]: 1.5; Activity [18]: Active; Activity [20]: 85%; Activity [22]: 124%
3 | CC(=O)O[C@H]1CC[C@H]2[C@@H]3[C@@H](C)C[C@H]4CC(=O)CC[C@]4(C)[C@H]3CC[C@]12C | 132 | 56 | 68 | 1.81 | 108 | Active | 62 | 48 | 151 | 81.4 | 90 | 45.8 | 63.3 | Activity [10]: 68%; Activity [11]: 71%; Activity [12]: 77%; Activity [14]: 77%; Activity [15]: 84%; Ratio [16]: 1.58; Activity [18]: Active; Activity [20]: 90%; Activity [22]: 143%
4 | CCC(=O)O[C@H]1CC[C@H]2[C@@H]3CCC4=CC(=O)CC[C@]4(C)[C@H]3CC[C@]12C [TESTOSTERONE PROPIONATE] | – | – | – | – | – | – | – | – | – | 126 | 98 | 65.9 | 68.2 | –
5 | CC(=O)O[C@H]1CC[C@H]2[C@@H]3CC[C@H]4CSC[C@]4(C)[C@H]3CC[C@]12C | – | – | – | – | – | – | – | – | – | 61.9 | 95 | 48.6 | 65.2 | –
6 | C[C@H]1CC2=CC(=O)CC[C@]2(C)[C@H]2CC[C@@]3(C)[C@@H](CC[C@]3(C)O)[C@H]12 [CALUSTERONE] | 123 | 80 | 73 | 1.64 | 115 | Active | 60 | 57 | 148 | – | – | – | – | –
7 | C[C@H]1CC2=CC(=O)CC[C@]2(C)[C@H]2CC[C@]3(C)[C@@H](O)CC[C@H]3[C@H]12 | 103 | 73 | 70 | 1.58 | 108 | Active | 72 | 47 | 202 | – | – | – | – | –
